Assay results of several laboratories.
Lines come from different studies, so protocols differ.
rep papain-like protease: Replicase polyprotein 1ab, papain-like protease (rep, Porcine epidemic diarrhea virus, UniProt P0C6Y4)
SLC6A4: Sodium-dependent serotonin transporter (SLC6A4, Homo sapiens, UniProt P31645)
rep main protease: Replicase polyprotein 1ab, main protease (rep, Porcine epidemic diarrhea virus, UniProt P0C6Y4)

Structure (SMILES)	target	assay	conditions	measurement	result
O=C(NCc1cc(O)c(O)c(Br)c1)c1ccncc1Cl	rep papain-like protease	enzyme activity, inhibitor, FRET	10 µM	inhibition	44.4%
O=C(O)c1cccc(-c2noc(-c3ccccc3F)n2)c1	Flavin reductase (NADPH) (BLVRB, Homo sapiens, UniProt P30043)	binding, SPR		kon	3060 M⁻¹ s⁻¹
Cc1cc(O)c(-c2ccc([C@@H](C)CN(C)C)cc2)c2c1[nH]c(=O)c1sccc12	Calcium/calmodulin-dependent protein kinase type 1D (CAMK1D, Homo sapiens, UniProt Q8IU85)	cell-free assay, inhibitor	0.1 µM, lysate	inhibition	-8.71%
CCOC(=O)[C@@]12C[C@@H]1[C@@H](n1cnc3c(NCCCCCCc4ccccc4)nc(I)nc31)[C@H](O)[C@@H]2O	SLC6A4	ligand displacement, radioligand	10 µM	inhibition	68%
COc1cc(-c2cc(C(C)=O)n3ccccc23)cc(OC)c1Cn1ccnc1	Bromodomain adjacent to zinc finger domain protein 2B, bromodomain (BAZ2B, Homo sapiens, UniProt Q9UIF8)	thermal stability, DSF		ΔTm	1.6 °C
O[C@@H]1[C@H](O)[C@@H]2C[C@@H]2[C@H]1n1cnc2c(NCCC3CC3)ncnc21	SLC6A4	ligand displacement, radioligand	10 µM, cell membranes	inhibition	14%
COc1cc(CNC(=O)c2ccc(N(C)C)cc2)cc(Br)c1OC	rep main protease	enzyme activity, inhibitor, FRET	10 µM	inhibition	32.3%
N#CC[C@@]12C[C@@H]1[C@@H](n1cnc3c(NCCCCCCc4ccccc4)nc(I)nc31)[C@H](O)[C@@H]2O	SLC6A4	ligand displacement, radioligand	10 µM	inhibition	56%
CCCCC(=O)Nc1ccc(-c2ccc3ncn(CCC)c(=O)c3c2)cn1	Rhodopsin kinase GRK7 (GRK7, Homo sapiens, UniProt Q8WTQ7)	binding, competition with immobilised ligand	0.5 µM	remaining binding	93%
COc1ccc(CNC(=O)c2ccc(Br)cc2)cc1OC	rep main protease	enzyme activity, inhibitor, FRET	10 µM	inhibition	60.4%
CN1CCc2cccc3c2[C@H]1Cc1ccc(O)c(O)c1-3	D(1A) dopamine receptor (DRD1, Homo sapiens, UniProt P21728)	cAMP, agonist		Emax	~100%
CSc1nc(NCCC2CC2)c2ncn([C@H]3[C@H](O)[C@H](O)[C@@H]4C[C@@H]43)c2n1	SLC6A4	ligand displacement, radioligand	10 µM	inhibition	17%
COc1ccc(C(=O)NCc2cc(O)c(O)c(Br)c2)cc1OC	rep main protease	enzyme activity, inhibitor, FRET	10 µM	inhibition	74.7%
C1=C/COCc2cc(ccc2OCCN2CCCC2)Nc2nccc(n2)-c2cccc(c2)COC/1	Serine/threonine-protein kinase Nek2 (NEK2, Homo sapiens, UniProt P51955)	binding	0.1 µM	remaining binding	75%
COc1cc(CNC(=O)c2ccc(OC(F)(F)F)cc2)cc(Br)c1OC	rep papain-like protease	enzyme activity, inhibitor, FRET	10 µM	inhibition	10.8%
CCOC(=O)[C@@]12C[C@@H]1[C@@H](n1ccc3c(NCCCCc4ccccc4)nc(C#Cc4ccccc4)nc31)[C@H](O)[C@@H]2O	SLC6A4	ligand displacement, radioligand	10 µM	inhibition	9%
COc1cc(CNC(=O)c2ccc3ccccc3n2)cc(Br)c1OC	rep main protease	enzyme activity, inhibitor, FRET	10 µM	inhibition	85.2%
CCOC(=O)[C@@]12C[C@@H]1[C@@H](n1cnc3c(NCCCCCc4ccccc4)nc(C#Cc4ccc(Cl)s4)nc31)[C@H](O)[C@@H]2O	SLC6A4	ligand displacement, radioligand	10 µM	inhibition	-14%
